Laboratory results published in ChEMBL document CHEMBL1156158, “Praziquantel analogs with activity against juvenile Schistosoma mansoni” (Bioorg Med Chem Lett, 2010).
Converted amounts (≈) assume the structure as drawn. Blank lines part the entries; values can stand above or below the compound they belong to. The source made the active and inactive calls. The rule behind the calls is not given here.

How the values were obtained:
Schistosoma mansoni [1] = test: Antischistosomal activity in adult Schistosoma mansoni infected in mouse assessed as total worm reduction at 400 mg/kg, po after 28 days; type: functional; design: scale not given: the % may be the effect or the level left
Summary of the method: (§1)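 Mice were infected with about 80 cercariae on day 0. A single oral dose was given, dissolved or suspended in 3% ethanol/7% Tween 80 vehicle: groups of three mice on day 21 (juvenile) and groups of five on day 49 (adult). Mice were killed by CO₂ 28 days after treatment and dissected for total and female worm counts versus vehicle controls. Medians were compared by Kruskal–Wallis test.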

Schistosoma mansoni [2] = test: Antischistosomal activity in juvenile Schistosoma mansoni infected in mouse assessed as female worm reduction at 400 mg/kg, po after 28 days; type: functional; design: scale not given: the % may be the effect or the level left; summary of the method: as §1
Schistosoma mansoni [3] = test: Antischistosomal activity in adult Schistosoma mansoni infected in mouse assessed as female worm reduction at 400 mg/kg, po after 28 days; type: functional; design: scale not given: the % may be the effect or the level left; summary of the method: as §1
Schistosoma mansoni [4] = test: Antischistosomal activity against adult Schistosoma mansoni assessed as morphological changes at 10 ug/ml after 120 hrs; type: functional, organism-based
Summary of the method: (§2)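 Adult worms were recovered from infected mice by portal perfusion with warm DMEM containing 2 mM L-glutamine, penicillin/streptomycin, 20 mM Hepes and heparin. Host red cells were removed and the worms moved to DMEM with 10% FCS, glutamine and antibiotics. Compounds were added from 10 mg/mL DMSO stocks. At 120 h, motility disturbances and morphological changes were scored.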

Schistosoma mansoni [5] = test: Antischistosomal activity in juvenile Schistosoma mansoni infected in mouse assessed as total worm reduction at 400 mg/kg, po after 28 days; type: functional; design: scale not given: the % may be the effect or the level left; summary of the method: as §1
Schistosoma mansoni [6] = test: Antischistosomal activity against adult Schistosoma mansoni assessed as motility reduction at 10 ug/ml after 120 hrs; type: functional; design: scale not given: the % may be the effect or the level left; summary of the method: as §2
Liver microsomes = test: Metabolic stability in human liver microsomes at 1 uM after 120 mins by LC-MS/MS; type: ADME, Microsome; details: 2 h
Summary of the method: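 Compound at 1 µM was incubated at 37 °C with 0.5 mg/mL microsomes. Reactions were started with an NADPH-regenerating system and stopped with ice-cold MeOH. Loss of parent compound over 120 min was followed by LC–MS/MS.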

Schistosoma mansoni [7] = test: Antischistosomal activity against adult Schistosoma mansoni; type: functional, organism-based
Schistosoma mansoni [8] = test: Antischistosomal activity in juvenile Schistosoma mansoni infected in mouse assessed as total worm reduction at 200 mg/kg, po after 28 days; type: functional; design: scale not given: the % may be the effect or the level left
Summary of the method: (§3)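 Mice infected with ca. 80 S. mansoni cercariae on day 0; single oral dose given on day 21 post-infection (juvenile stage) in 3% ethanol/7% Tween 80 vehicle, groups of three mice. Sacrificed by CO₂ 28 days post-treatment and dissected; total and female worm reduction rates versus vehicle controls, Kruskal–Wallis test comparing medians.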

Schistosoma mansoni [9] = test: Antischistosomal activity in juvenile Schistosoma mansoni infected in mouse assessed as female worm reduction at 200 mg/kg, po after 28 days; type: functional; design: scale not given: the % may be the effect or the level left; summary of the method: as §3

Compound: O=C1CN(C(=O)C23CC4CC(CC(C4)C2)C3)CC2c3ccccc3CCN12 (stereo not drawn)
Activity (Schistosoma mansoni [1]): 0%
Activity (Schistosoma mansoni [2]): 56%
Activity (Schistosoma mansoni [3]): 0%
Activity (Schistosoma mansoni [4]): inactive
Activity (Schistosoma mansoni [5]): 42%
Activity (Schistosoma mansoni [6]): 0%

Compound: O=C(N1CCNCC1)N1CC(=O)N2CCc3ccccc3C2C1 (stereo not drawn)
Activity (Schistosoma mansoni [1]): 0%
Activity (Schistosoma mansoni [2]): 23%
Activity (Schistosoma mansoni [3]): 0%
Activity (Schistosoma mansoni [4]): inactive
Activity (Schistosoma mansoni [5]): 25%
Activity (Schistosoma mansoni [6]): 0%

Compound: O=C1CCC(C(=O)N2CC(=O)N3CCc4ccccc4C3C2)CC1 (racemic)
Activity (Schistosoma mansoni [1]): 79%
Activity (Schistosoma mansoni [2]): 41%
Activity (Schistosoma mansoni [3]): 81%
Activity (Schistosoma mansoni [4]): Active
Activity (Schistosoma mansoni [5]): 25%
Activity (Schistosoma mansoni [6]): 0%

Stability (Liver microsomes): Stable
Compound: O=C(C1CCC(F)(F)CC1)N1CC(=O)N2CCc3ccccc3C2C1 (stereo not drawn)
Activity (Schistosoma mansoni [1]): 40%
Activity (Schistosoma mansoni [2]): 44%
Activity (Schistosoma mansoni [3]): 39%
Activity (Schistosoma mansoni [4]): Active
Activity (Schistosoma mansoni [5]): 38%
Activity (Schistosoma mansoni [6]): 25%

Compound: O=C(N1CCCCC1)N1CC(=O)N2CCc3ccccc3C2C1 (stereo not drawn)
Activity (Schistosoma mansoni [1]): 1%
Activity (Schistosoma mansoni [2]): 34%
Activity (Schistosoma mansoni [3]): 9%
Activity (Schistosoma mansoni [4]): Active
Activity (Schistosoma mansoni [5]): 27%
Activity (Schistosoma mansoni [6]): 38%

IC50 (Schistosoma mansoni [7]): 0.37 mg/L (≈ 1.18 µM)
Compound: O=C(C1CCCCC1)N1CC(=O)N2CCc3ccccc3C2C1 (stereo not drawn) [PRAZIQUANTEL]
Activity (Schistosoma mansoni [1]): 96%
Activity (Schistosoma mansoni [2]): 18%
Activity (Schistosoma mansoni [3]): 98%
Activity (Schistosoma mansoni [4]): Active
Activity (Schistosoma mansoni [5]): 7%
Activity (Schistosoma mansoni [6]): 100%

Compound: O=C(N1CCOCC1)N1CC(=O)N2CCc3ccccc3C2C1 (stereo not drawn)
Activity (Schistosoma mansoni [1]): 0%
Activity (Schistosoma mansoni [2]): 22%
Activity (Schistosoma mansoni [3]): 0%
Activity (Schistosoma mansoni [4]): inactive
Activity (Schistosoma mansoni [5]): 14%
Activity (Schistosoma mansoni [6]): 0%

Compound: O=C1CN(C(=O)[C@H]2CC[C@]3(CC2)OO[C@]2(O3)C3CC4CC(C3)CC2C4)CC2c3ccccc3CCN12 (stereo partly drawn)
Activity (Schistosoma mansoni [1]): 0%
Activity (Schistosoma mansoni [2]): 0%
Activity (Schistosoma mansoni [3]): 0%
Activity (Schistosoma mansoni [4]): inactive
Activity (Schistosoma mansoni [5]): 0%
Activity (Schistosoma mansoni [6]): 0%

Stability (Liver microsomes): Stable
Compound: O=C(N1CCC(F)(F)CC1)N1CC(=O)N2CCc3ccccc3C2C1 (stereo not drawn)
Activity (Schistosoma mansoni [1]): 12%
Activity (Schistosoma mansoni [2]): 38%
Activity (Schistosoma mansoni [3]): 0%
Activity (Schistosoma mansoni [4]): inactive
Activity (Schistosoma mansoni [5]): 38%
Activity (Schistosoma mansoni [6]): 0%

Compound: O=C1CN(C(=O)[C@H]2CC[C@]3(CC2)OO[C@]2(O3)C3CC4CC(C3)CC2C4)CCN1
Activity (Schistosoma mansoni [8]): 85%
Activity (Schistosoma mansoni [1]): 1%
Activity (Schistosoma mansoni [3]): 13%
Activity (Schistosoma mansoni [4]): inactive
Activity (Schistosoma mansoni [9]): 85%
Activity (Schistosoma mansoni [6]): 0%
